Test results as given in ChEMBL document CHEMBL3272316, “Oxime ether derivatives, a new class of nonsteroidal antiinflammatory compounds” (J Med Chem, 1977).

System: Rattus norvegicus
Test: Antiinflammatory activity in po dosed rat assessed as inhibition of carrageenan-induced paw edema compound administered 1 hr prior challenge measured 3 hrs post challenge
Assay type: functional
Details: not given
Procedure, shortened: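 Rats of 180-220 g received oral doses in a series, in 1% tragacanth vehicle, 1 h before intraplantar injection of 0.05 mL of 1% carrageenan. Paw edema was measured at 3 h. ED50 (mg/kg) was derived graphically from the dose-inhibition curve, with 95% confidence limits by Finney's method for some compounds. Amines were tested as hydrochlorides.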
With `C/C(=N\OCC(=O)O)c1ccc(Cl)cc1` the ED50 was 28 mg/kg.
`C/C(=N\OCC(=O)O)c1ccc(F)cc1` showed an ED50 of 85 mg/kg.
Work on `C/C(=N\OCC(=O)O)c1ccc(Br)cc1` yielded an ED50 of 27 mg/kg.
Compound `C/C(=N\OCC(=O)O)c1ccc(C(F)(F)F)cc1` has an ED50 of 120 mg/kg.
`C/C(=N\OCC(=O)O)c1ccc(Cl)cc1Cl` showed an ED50 of 120 mg/kg.
With `C/C(=N\OCC(=O)O)c1ccc(Cl)c(Cl)c1` the ED50 was 65 mg/kg.
`O=C(O)CO/N=C/c1ccc(Cl)cc1` gave an ED50 of 45 mg/kg.
`O=C(O)CO/N=C/c1ccc(Br)cc1` showed an ED50 of 46 mg/kg.
`COC(=O)CO/N=C(\C)c1ccc(Cl)cc1` showed an ED50 of 24 mg/kg.
In the case of `COC(=O)CO/N=C(\C)c1ccc(Br)cc1`, the ED50 is reported as 14 mg/kg.
Compound `C/C(=N\OCC(=O)OCCN(C)C)c1ccc(Br)cc1` has an ED50 of 47 mg/kg.
For `C/C(=N\OCC(=O)OCCN(C)C)c1ccc(Cl)c(Cl)c1`, the ED50 was 80 mg/kg.
For `C/C(=N\OCC(N)=O)c1ccc(Cl)cc1`, the ED50 was 24 mg/kg.
Work on `C/C(=N\OCC(N)=O)c1ccc(Br)cc1` yielded an ED50 of 62 mg/kg.
`C/C(=N\OCC(N)=O)c1ccc(Cl)c(Cl)c1` showed an ED50 of 55 mg/kg.
`C/C(=N\OCC(=O)O)c1ccc(Cl)s1` showed an ED50 of 34 mg/kg.
Work on `OCCO/N=C/c1ccc(Cl)cc1` yielded an ED50 of 90 mg/kg.
Compound `C/C(=N\OCCO)c1ccc(Cl)s1` has an ED50 of 60 mg/kg.
With `C/C(=C\CC(=O)O)c1ccc(Cl)cc1` the ED50 was 70 mg/kg.
With `O=C(O)CN/N=C/c1ccc(Cl)cc1` the ED50 was 25 mg/kg.
`C/C(=N\NCC(=O)O)c1ccc(Cl)cc1` showed an ED50 of 22 mg/kg.
`C/C(=N\OCCC(=O)O)c1ccc(Cl)cc1` showed an ED50 of 80 mg/kg.
`C/C(=N\OCCCC(=O)O)c1ccc(Cl)cc1` gave an ED50 of 58 mg/kg.
For `C/C(=N\OCCCCCC(=O)O)c1ccc(Cl)cc1`, the ED50 was 92 mg/kg.
For `C/C(=N\OC(C)C(=O)O)c1ccc(Cl)cc1` (configuration not stated), the ED50 was 55 mg/kg.
In the case of `C/C(=N\OC(C)(C)C(=O)O)c1ccc(Cl)cc1`, the ED50 is reported as 42 mg/kg.
Compound `CCOC(=O)CO/N=C(\C)c1ccc(Cl)cc1` has an ED50 of 32 mg/kg.
`CCCOC(=O)CO/N=C(\C)c1ccc(Cl)cc1` showed an ED50 of 14 mg/kg.
Work on `C/C(=N\OCC(=O)OC(C)C)c1ccc(Cl)cc1` yielded an ED50 of 50 mg/kg.
Compound `CNCCOC(=O)CO/N=C(\C)c1ccc(Cl)cc1.Cl` has an ED50 of 26 mg/kg.
For `C/C(=N\OCC(=O)OCCNC1CCCCC1)c1ccc(Cl)cc1.Cl`, the ED50 was 26 mg/kg.
`C/C(=N\OCC(=O)OCCN1CCOCC1)c1ccc(Cl)cc1.Cl` gave an ED50 of 44 mg/kg.
With `C/C(=N\OCC(=O)OCCN1CCN(C)CC1)c1ccc(Cl)cc1.Cl` the ED50 was 54 mg/kg.
In the case of `C/C(=N\OCC(=O)OCC(C)(C)N(C)C)c1ccc(Cl)cc1.Cl`, the ED50 is reported as 27 mg/kg.
With `C/C(=N\OCC(=O)OCCCCCCN(C)C)c1ccc(Cl)cc1` the ED50 was 66 mg/kg.
`CNC(=O)CO/N=C(\C)c1ccc(Cl)cc1` gave an ED50 of 70 mg/kg.
`C/C(=N\OCC(=O)N(C)C)c1ccc(Cl)cc1` showed an ED50 of 120 mg/kg.
In the case of `C/C(=N\OCCO)c1ccc(Cl)cc1`, the ED50 is reported as 29 mg/kg.
Compound `CC(=O)OCCO/N=C(\C)c1ccc(Cl)cc1` has an ED50 of 43 mg/kg.
In the case of `C/C(=N\OCCOC(=O)C(C)(C)C)c1ccc(Cl)cc1`, the ED50 is reported as 38 mg/kg.
`COC(=O)OCCO/N=C(\C)c1ccc(Cl)cc1` gave an ED50 of 33 mg/kg.
For `C/C(=N\OCC(=O)OCCN(C)C)c1ccc(Cl)cc1` [CLOXIMATE], the ED50 was 34 mg/kg.
Work on `CC(C)Cc1ccc(CC(=O)O)cc1` [IBUFENAC] yielded an ED50 of 98 mg/kg.
With `CC(C)Cc1ccc(C(C)C(=O)O)cc1` (configuration not stated) [IBUPROFEN] the ED50 was 25 mg/kg.
In the case of `CCCCC1C(=O)N(c2ccccc2)N(c2ccccc2)C1=O` [PHENYLBUTAZONE], the ED50 is reported as 34 mg/kg.

Species: Rattus norvegicus
Test: Toxicity in rat assessed as effects on gastrointestinal mucosa
Assay type: organism-based, Intestinal mucosa
Details: in vivo
For `C/C(=N\OCC(=O)OCCN(C)C)c1ccc(Cl)cc1` [CLOXIMATE], the Activity was “Non-toxic”.

Species: Rattus norvegicus
Test: Toxicity in rat assessed as effect on emptying rate of stomach
Assay type: organism-based
Details: in vivo
With `C/C(=N\OCC(=O)OCCN(C)C)c1ccc(Cl)cc1` [CLOXIMATE] the Activity was “Non-toxic”.

System: not listed separately
Test: Toxicity in ip dosed mouse
Assay type: organism-based
Details: in vivo
Procedure, shortened: (§1)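 Mice; LD50 derived by Horn's method. Amine compounds were tested as hydrochloride salts, with one exception given as the free base.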
In the case of `C/C(=N\OCC(=O)OCCN(C)C)c1ccc(Cl)cc1` [CLOXIMATE], the LD50 is reported as > 320 mg/kg.

System: Rattus norvegicus
Test: Antiinflammatory activity in rat assessed as inhibition of carrageenan-induced paw edema at 50 mg/kg, po administered 1 hr prior challenge measured 3 hrs post challenge
Assay type: functional
Details: not given
Procedure, shortened: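 Rats of 180-220 g, four per group, were given 50 mg/kg orally in 1% tragacanth vehicle 1 h before intraplantar injection of 0.05 mL of 1% carrageenan. Hind-paw edema was measured 3 h after injection and reported as percent inhibition (Winter method).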
In the case of `C/C(=N\OCC(=O)O)c1ccccc1C(=O)O`, the inhibition in vivo at 50 mg/kg is reported as < 20%.
With `C/C(=N\OCC(=O)O)c1ccccc1` the inhibition in vivo at 50 mg/kg was < 20%.
For `C/C(=N\OCC(=O)O)c1ccccc1Cl`, the inhibition in vivo at 50 mg/kg was < 20%.
For `C/C(=N\OCC(=O)O)c1ccccc1O`, the inhibition in vivo at 50 mg/kg was < 20%.
Compound `C/C(=N\OCC(=O)O)c1cccc(Cl)c1` has an inhibition in vivo at 50 mg/kg of 20%.
Compound `C/C(=N\OCC(=O)O)c1ccc(C)cc1` has an inhibition in vivo at 50 mg/kg of 20%.
For `C/C(=N\OCC(=O)O)c1ccc(C(C)(C)C)cc1`, the inhibition in vivo at 50 mg/kg was < 20%.
In the case of `C/C(=N\OCC(=O)O)c1ccc(CC2CCCCC2)cc1`, the inhibition in vivo at 50 mg/kg is reported as < 20%.
With `C/C(=N\OCC(=O)O)c1ccc(C2CC2)cc1` the inhibition in vivo at 50 mg/kg was < 20%.
For `C/C(=N\OCC(=O)O)c1ccc(C#N)cc1`, the inhibition in vivo at 50 mg/kg was < 20%.
For `C/C(=N\OCC(=O)O)c1ccc(O)cc1`, the inhibition in vivo at 50 mg/kg was < 20%.
With `COc1ccc(/C(C)=N/OCC(=O)O)cc1` the inhibition in vivo at 50 mg/kg was < 20%.
With `CSc1ccc(/C(C)=N/OCC(=O)O)cc1` the inhibition in vivo at 50 mg/kg was < 20%.
`C/C(=N\OCC(=O)O)c1ccc(S(C)(=O)=O)cc1` gave an inhibition in vivo at 50 mg/kg of 20%.
In the case of `C/C(=N\OCC(=O)O)c1ccc(N)cc1`, the inhibition in vivo at 50 mg/kg is reported as 20%.
For `CC(=O)Nc1ccc(/C(C)=N/OCC(=O)O)cc1`, the inhibition in vivo at 50 mg/kg was < 20%.
With `C/C(=N\OCC(=O)O)c1ccc(N(C)C)cc1` the inhibition in vivo at 50 mg/kg was < 20%.
With `C/C(=N\OCC(=O)O)c1ccc([N+](=O)[O-])cc1` the inhibition in vivo at 50 mg/kg was < 20%.
For `C/C(=N\OCC(=O)O)c1ccc(Cl)c(C)c1`, the inhibition in vivo at 50 mg/kg was 20%.
In the case of `C/C(=N\OCC(=O)O)c1ccc(C2CCCCC2)c(Cl)c1`, the inhibition in vivo at 50 mg/kg is reported as < 20%.
`C/C(=N\OCC(=O)O)c1ccc(F)c(N)c1` showed an inhibition in vivo at 50 mg/kg of 20%.
For `O=C(O)CO/N=C/c1ccccc1Cl`, the inhibition in vivo at 50 mg/kg was < 20%.
In the case of `CN(C)c1ccc(/C=N/OCC(=O)O)cc1`, the inhibition in vivo at 50 mg/kg is reported as < 20%.
In the case of `O=C(O)CO/N=C/c1ccc([N+](=O)[O-])cc1`, the inhibition in vivo at 50 mg/kg is reported as < 20%.
For `C/C(=N\OCC(=O)OCCN(C)C)c1ccc(F)cc1`, the inhibition in vivo at 50 mg/kg was 20%.
For `C/C(=N\OCC(N)=O)c1ccccc1`, the inhibition in vivo at 50 mg/kg was < 20%.
In the case of `C/C(=N\OCC(N)=O)c1ccc(F)cc1`, the inhibition in vivo at 50 mg/kg is reported as 20%.
In the case of `CC/C(=N\OCC(=O)O)c1ccc(Cl)cc1`, the inhibition in vivo at 50 mg/kg is reported as < 20%.
With `CCCCC/C(=N\OCC(=O)O)c1ccc(Cl)cc1` the inhibition in vivo at 50 mg/kg was < 20%.
For `CC(C)=NOCC(=O)O`, the inhibition in vivo at 50 mg/kg was 20%.
In the case of `O=C(O)CO/N=C/c1cccc2ccccc12`, the inhibition in vivo at 50 mg/kg is reported as < 20%.
Compound `C/C(=N\OCC(=O)O)c1cccc2ccccc12` has an inhibition in vivo at 50 mg/kg of 20%.
For `C/C(=N\OCC(=O)O)c1c[nH]c2ccccc12`, the inhibition in vivo at 50 mg/kg was < 20%.
With `O=C(O)CON=C1CCCCC1` the inhibition in vivo at 50 mg/kg was < 20%.
With `O=C(O)CO/N=C1\CCc2cc(Cl)ccc21` the inhibition in vivo at 50 mg/kg was < 20%.
In the case of `OCCO/N=C\c1ccc(Cl)cc1`, the inhibition in vivo at 50 mg/kg is reported as < 20%.
In the case of `O=C(O)CO/N=C\c1ccc(Cl)s1`, the inhibition in vivo at 50 mg/kg is reported as < 20%.
With `C/C(=N/OCCO)c1ccc(Cl)s1` the inhibition in vivo at 50 mg/kg was < 20%.
With `C/C(=N/OCC(=O)O)c1ccc(Cl)s1` the inhibition in vivo at 50 mg/kg was < 20%.
For `C/C(=C\CCC(=O)O)c1ccc(Cl)cc1`, the inhibition in vivo at 50 mg/kg was < 20%.
In the case of `O=C(O)C#Cc1ccc(Cl)cc1`, the inhibition in vivo at 50 mg/kg is reported as < 20%.
For `C/C(=N\NCC(=O)O)c1ccc(C2CCCCC2)c(Cl)c1`, the inhibition in vivo at 50 mg/kg was < 20%.
In the case of `C/C(=N\OCCCCO)c1ccc(Cl)cc1`, the inhibition in vivo at 50 mg/kg is reported as < 20%.
For `C/C(=N\OCC(C)O)c1ccc(Cl)cc1` (configuration not stated), the inhibition in vivo at 50 mg/kg was < 20%.

System: Mus musculus
Test: Neurotoxicity in po dosed mouse
Assay type: toxicity, organism-based
Details: in vivo
Procedure, shortened: (§2)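 Mice were assessed by a modified Irwin observational method.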
In the case of `C/C(=N\OCC(=O)OCCN(C)C)c1ccc(Cl)cc1` [CLOXIMATE], the ED50 is reported as > 1000 mg/kg.

System: not listed separately
Test: Toxicity in po dosed mouse
Assay type: organism-based
Details: in vivo
Procedure, shortened: as §1
With `C/C(=N\OCC(=O)OCCN(C)C)c1ccc(Cl)cc1` [CLOXIMATE] the LD50 was > 1000 mg/kg.

Species: Canis familiaris
Test: Toxicity in dog assessed as effects on gastrointestinal mucosa
Assay type: organism-based, Canis lupus familiaris, Intestinal mucosa
Details: in vivo
In the case of `C/C(=N\OCC(=O)OCCN(C)C)c1ccc(Cl)cc1` [CLOXIMATE], the Activity is reported as “Non-toxic”.

System: Mus musculus
Test: Neurotoxicity in ip dosed mouse
Assay type: toxicity, organism-based
Details: in vivo
Procedure, shortened: as §2
In the case of `C/C(=N\OCC(=O)OCCN(C)C)c1ccc(Cl)cc1` [CLOXIMATE], the ED50 is reported as > 320 mg/kg.

Species: Canis familiaris
Test: Toxicity in dog assessed as effect on emptying rate of stomach
Assay type: organism-based, Canis lupus familiaris
Details: in vivo
For `C/C(=N\OCC(=O)OCCN(C)C)c1ccc(Cl)cc1` [CLOXIMATE], the Activity was “Non-toxic”.
